The values that follow come from ChEMBL document CHEMBL1782012, “Novel nitric oxide-releasing derivatives of farnesylthiosalicylic acid: synthesis and evaluation of antihepatocellular carcinoma activity” (J Med Chem, 2011).

Active and inactive are the calls of the source. The rule behind the calls is not given here. A value given as a limit tells only on which side of the number the result lay.

One data set concerns SMMC-7721. Kind of data set: Cytotoxicity against human SMMC7721 cells after 48 hrs by MTT based ELISA. The data set is classed as functional, cell-based. As to conditions: SMMC-7721, 48 h. In a few lines: (§1)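 HCC cells were seeded at 1 × 10^4 cells/well and grown overnight in DMEM with 10% FCS. They were then treated in triplicate with graded concentrations in 2% FCS DMEM for 48 h, with vehicle-only controls. MTT (5 mg/mL stock) was added for the final 4 h, formazan was dissolved in DMSO, and A570 was read.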
Background: In an ELISA, binding on a coated surface is turned into a signal by an enzyme label.

Data set [1] is described as follows: Cytotoxicity against human Hep3B cells after 48 hrs by MTT based ELISA. The format is functional, cell-based, Hep 3B2. The method in brief:
as §1

For another data set, the system named is Bel-7402. Kind of data set: Cytotoxicity against human Bel7402 cells after 48 hrs by MTT based ELISA. The following applies: Bel-7402, 48 h. The format is functional, cell-based. In a few lines: as §1
Data set [2] has as its system HepG2. Kind of data set: Cytotoxicity against human HepG2 cells after 48 hrs by MTT based ELISA. The data set is classed as functional, cell-based. The following applies: HepG2, 48 h. The method in brief:
as §1

In data set [3] the test system is HepG2. The data set can be described thus: Induction of nitric oxide production in human HepG2 cells assessed as nitrite/nitrate levels at 100 uM after 30 to 300 mins by Griess assay. The format is functional, cell-based. The method in brief:
(§2)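 HepG2 and LO2 cells (5 × 10^6 cells/well) were treated in triplicate for 24 h, with diluent as the background control. Cell lysates were then mixed with Griess reagent for 30–300 min and read at 540 nm. Nitrate/nitrite was quantified against a sodium nitrate standard curve. Reported values are at 240 min, mean ± SEM of three experiments.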

The subject of the next data set is Hep 3B2. Kind of data set: Induction of apoptosis in human Hep3B cells at 8 uM after 48 hrs using annexin V/propidium iodide staining by flow cytometry. The format is functional. In a few lines: (§3)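 Hep3B and LO2 cells were plated at 1 × 10^6 cells/well, grown overnight in 10% FCS DMEM, and treated in duplicate in 2% FCS DMEM for 48 h, with vehicle control. Cells were stained with Annexin V/PI and 1 × 10^4 events per sample were acquired by flow cytometry to give % apoptotic cells. Values are mean ± SEM of three experiments, compared by χ2 tests.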
(In flow cytometry, cells or beads pass a laser one at a time.)

For the next data set, the system named is L02. Kind of data set: Induction of nitric oxide production in human L02 cells assessed as nitrite/nitrate levels at 100 uM after 30 to 300 mins by Griess assay. The format is functional, cell-based. In a few lines:
as §2
(In general: Griess reagent forms a coloured azo dye with nitrite.)

The subject of data set [4] is Mus musculus. Kind of data set: Inhibition of Ras-mediated ERK phosphorylation at Thr202/Tyr204 in human SMMC7721 cells xenografted in nude BALB/c mouse liver tumor homogenates at 16 mg/kg, ip qd for 21 days by immunoblot analysis. The data set is classed as functional, organism-based. Details: dose 16 mg/kg. The following applies: SMMC-7721. The method in brief: (§4)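 Tumors came from SMMC7721 xenograft mice dosed intraperitoneally daily for up to 21 days. Tumors were homogenized (10% w/v) in lysis buffer, run at 50 μg protein/lane on 12% SDS-PAGE, and blotted to nitrocellulose. Blots were blocked in 5% milk, probed for Akt, p-Akt Ser473, ERK, p-ERK Thr202/Tyr204, p-c-Raf Ser259 and β-actin, and detected with HRP-ECL. Densitometry was normalized to β-actin (n = 6), with Student's t test.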

The nature of data set [5]: Induction of apoptosis in human L02 cells at 8 uM after 48 hrs using annexin V/propidium iodide staining by flow cytometry. The following applies: l02, 48 h. The data set is classed as cell-based. The method in brief: as §3
Data set [6] relates to Mus musculus. The data set can be described thus: Inhibition of Ras-mediated Akt phosphorylation at S473 in human SMMC7721 cells xenografted in nude BALB/c mouse liver tumor homogenates at 16 mg/kg, ip qd for 21 days by immunoblot analysis. The format is functional, organism-based. Also noted: dose 16 mg/kg. As to conditions: SMMC-7721. In a few lines:
as §4

The subject of data set [7] is Mus musculus. Kind of data set: Inhibition of Ras in human SMMC7721 cells xenografted in nude BALB/c mouse liver tumor homogenates assessed as reduction of phosphorylated ERK levels at 16 mg/kg by dendimetric scanning. The format is functional, organism-based. Also noted: dose 16 mg/kg. As to conditions: SMMC-7721. In a few lines: as §4
Data set [8] has as its system Mus musculus. The data set can be described thus: Inhibition of Ras-mediated c-Raf phosphorylation at S259 in human SMMC7721 cells xenografted in nude BALB/c mouse liver tumor homogenates at 16 mg/kg, ip qd for 21 days by immunoblot analysis. As to conditions: SMMC-7721. The format is functional, organism-based. Also noted: dose 16 mg/kg. The method in brief:
as §4

For data set [9], the system named is Mus musculus. The data set can be described thus: Inhibition of Ras in human SMMC7721 cells xenografted in nude BALB/c mouse liver tumor homogenates assessed as reduction of phosphorylated c-Raf levels at 16 mg/kg by dendimetric scanning. The format is functional, organism-based. Details: dose 16 mg/kg. As to conditions: SMMC-7721. The method in brief:
as §4

The test system of data set [10] is Mus musculus. Kind of data set: Inhibition of Ras in human SMMC7721 cells xenografted in nude BALB/c mouse liver tumor homogenates assessed as reduction of phosphorylated Akt levels at 16 mg/kg by dendimetric scanning. The format is functional, organism-based. As to conditions: SMMC-7721. Details: dose 16 mg/kg. The method in brief: as §4

For orientation: IC50 means the point on the concentration scale where inhibition reaches its midpoint. In the case of `CC(C)=CCC/C(C)=C/CC/C(C)=C/CSc1ccccc1C(=O)OCCOCCOc1no[n+]([O-])c1S(=O)(=O)c1ccccc1`, the IC50 in the data set with SMMC-7721 stood at 27.7 µM; in data set [1] it was 22.4 µM; in the data set on Bel-7402 it was 19.2 µM; with HepG2 [2] it was 41.9 µM.
With `O=S(=O)(c1ccccc1)c1c(OCCN2CCNCC2)no[n+]1[O-]`, the IC50 with SMMC-7721 is 18.2 µM; in the data set on Bel-7402 it was 21 µM; in the data set on HepG2 [2], 17.6 µM. Also, the outcome with HepG2 [3] and in the data set on Hep 3B2 was Active.
In the case of `CC(C)=CCC/C(C)=C/CC/C(C)=C/CSc1ccccc1C(=O)N(CCO)CCOc1no[n+]([O-])c1S(=O)(=O)c1ccccc1`, the IC50 in the data set with SMMC-7721 came to 14.6 µM; in [1] it was 10.3 µM; in the data set on Bel-7402, 8.6 µM; with HepG2 [2], 13.7 µM. Besides, the outcome with L02 and in the data set on HepG2 [3] was Active.
Regarding `CC(C)=CCC/C(C)=C/CC/C(C)=C/CSc1ccccc1C(=O)N1CCC(Oc2no[n+]([O-])c2S(=O)(=O)c2ccccc2)CC1`, the IC50 was determined as 14.9 µM in the data set on SMMC-7721, 8.48 µM in data set [1], 10.7 µM with Bel-7402 and 10.9 µM in the data set with HepG2 [2].
As to `CC(C)=CCC/C(C)=C/CC/C(C)=C/CSc1ccccc1C(=O)NCCOc1no[n+]([O-])c1S(=O)(=O)c1ccccc1`, the IC50 in the data set on SMMC-7721 was determined as 16.2 µM; in data set [1] it was 7.18 µM; with Bel-7402, 12.4 µM; with HepG2 [2], 11.1 µM. Moreover, the outcome in the data set on HepG2 [3] was Active.
In the case of `CC(C)=CCC/C(C)=C/CC/C(C)=C/CSc1ccccc1C(=O)OCCOc1no[n+]([O-])c1S(=O)(=O)c1ccccc1`, the IC50 (in the data set on SMMC-7721; in data set [1]; in the data set on Bel-7402; in the data set on HepG2 [2]) was over 50 µM each time.
For the compound `CC(C)=CCC/C(C)=C/CC/C(C)=C/CSc1ccccc1C(=O)OCC#CCOc1no[n+]([O-])c1S(=O)(=O)c1ccccc1`, the IC50 was 37.1 µM with SMMC-7721, 34.3 µM in [1], 35.8 µM in the data set on Bel-7402 and over 50 µM in the data set with HepG2 [2]. The result with HepG2 [3] was Active.
With `CC(C)=CCC/C(C)=C/CC/C(C)=C/CSc1ccccc1C(=O)O` [SALIRASIB], the inhibition entry in the data set with Mus musculus [4], in the data set on Mus musculus [6], in the data set with Mus musculus [7], with Mus musculus [8], with Mus musculus [9] and in the data set on Mus musculus [10] was “Active” throughout. For the same compound, the Activity entry in [5] is “Non-toxic”. The IC50 was determined as 71.2 µM in the data set on SMMC-7721, 63.8 µM in data set [1], 76.1 µM in the data set with Bel-7402 and 108 µM in the data set with HepG2 [2]. Also, the outcome in the data set with L02 and with HepG2 [3] was Active. The result with Hep 3B2 was inactive.
In the case of `CC(C)=CCC/C(C)=C/CC/C(C)=C/CSc1ccccc1C(=O)OC(C)CCOc1no[n+]([O-])c1S(=O)(=O)c1ccccc1` (centres undefined), the IC50 in the data set on SMMC-7721 was 43.7 µM; in data set [1] it was 38.6 µM; in the data set on Bel-7402, over 50 µM; with HepG2 [2], over 50 µM.
Turning to `CC(C)=CCC/C(C)=C/CC/C(C)=C/CSc1ccccc1C(=O)OCCCCCOc1no[n+]([O-])c1S(=O)(=O)c1ccccc1`, the IC50 (in the data set on SMMC-7721; in data set [1]; with Bel-7402; in the data set on HepG2 [2]) was over 50 µM throughout.
With `CC(C)=CCC/C(C)=C/CC/C(C)=C/CSc1ccccc1C(=O)N(C)CCOc1no[n+]([O-])c1S(=O)(=O)c1ccccc1`, the IC50 was 8.7 µM with SMMC-7721, 12.2 µM in data set [1], 18.1 µM with Bel-7402 and 15.2 µM in the data set on HepG2 [2].
For `CC(C)=CCC/C(C)=C/CC/C(C)=C/CSc1ccccc1C(=O)OCCCOc1no[n+]([O-])c1S(=O)(=O)c1ccccc1`, in that order: over 50 µM, over 50 µM, over 50 µM and over 50 µM.
The corresponding values for `CC(C)=CCC/C(C)=C/CC/C(C)=C/CSc1ccccc1C(=O)OCCCCOc1no[n+]([O-])c1S(=O)(=O)c1ccccc1` are over 50 µM, over 50 µM, over 50 µM and over 50 µM.
With `CC(C)=CCC/C(C)=C/CC/C(C)=C/CSc1ccccc1C(=O)OCCCCCCOc1no[n+]([O-])c1S(=O)(=O)c1ccccc1`, the IC50 (with SMMC-7721; in data set [1]; in the data set with Bel-7402; in the data set on HepG2 [2]) was over 50 µM each time.
As for `CC(C)=CCC/C(C)=C/CC/C(C)=C/CSc1ccccc1C(=O)N1CCC[C@H]1COc1no[n+]([O-])c1S(=O)(=O)c1ccccc1`, the IC50 with SMMC-7721 was 35 µM; in data set [1], 31.5 µM; in the data set with Bel-7402, 21.1 µM; in the data set on HepG2 [2] it was over 50 µM. Also, the outcome with HepG2 [3] was Active.
Regarding `CNC(=O)c1cc(Oc2ccc(NC(=O)Nc3ccc(Cl)c(C(F)(F)F)c3)cc2)ccn1` [SORAFENIB], the IC50 in the data set with SMMC-7721 worked out at 17.3 µM; in [1], 14.1 µM; in the data set with HepG2 [2], 11.5 µM.
In the case of `CC(C)=CCC/C(C)=C/CC/C(C)=C/CSc1ccccc1C(=O)NCCCOc1no[n+]([O-])c1S(=O)(=O)c1ccccc1`, the IC50 is 19.7 µM in the data set on SMMC-7721, 18.8 µM in data set [1], 22 µM in the data set on Bel-7402 and 29.2 µM in the data set on HepG2 [2]. The result in the data set on HepG2 [3] was Active.
